Measured values reported in ChEMBL document CHEMBL1138564, “Microwave-induced synthesis and anti-microbial activities of 7,10,11,12-tetrahydrobenzo[c]acridin-8(9H)-one derivatives” (2009).
In brackets after ≈: the same amount, converted by molar mass. Activity calls are given as the source filed them. No cut-off for these calls is given here.

Experiments:
[1] = test system: Staphylococcus; assay: Antimicrobial activity against Staphylococcus albus NCIM 2178 at 1000 ug/disk after 24 hrs by disk diffusion method; format: functional; conditions: for zone of inhibition at 1000 µg/disc: NCIM 2178, 24 h, read-out: DIZ
Method in brief: (§1)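 Disc diffusion. 100 µl of bacterial suspension at 10⁸ CFU/ml was spread on Mueller–Hinton agar. Discs loaded with test compound dissolved in DMSO were placed on the lawn, with a DMSO-only disc as negative control. Plates were incubated at 37 °C for 24 h, and the inhibition zone diameter was measured.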

[2] = test system: Aspergillus niger; assay: Antimicrobial activity against Aspergillus niger NCIM 1196 at 1000 ug/disk after 72 hrs by disk diffusion method
[3] = test system: Bacillus cereus; assay: Antimicrobial activity against Bacillus cereus NCIM 2155 at 500 ug/disk after 24 hrs by disk diffusion method; format: functional; conditions: for zone of inhibition at 500 µg/disc: NCIM 2155, 24 h, read-out: DIZ
Method in brief: (§2)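 Disc diffusion on Mueller–Hinton agar. 100 µl of bacterial suspension at 10⁸ CFU/ml is spread on the plate. Discs carry test compounds at two loadings, dissolved in DMSO; DMSO alone serves as negative control. Ofloxacin disc is the positive reference. Plates are incubated at 37 °C for 24 h, and the inhibition zone diameter is measured.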

[4] = test system: Aliivibrio fischeri; assay: Antimicrobial activity against Vibrio fischeri NCIM 2154 at 1000 ug/disk after 24 hrs by disk diffusion method; format: functional; conditions: for zone of inhibition at 1000 µg/disc: NCIM 2154, 24 h, read-out: DIZ; method in brief: as §1
[5] = test system: Aspergillus flavus; assay: Antimicrobial activity against Aspergillus flavus NCIM 902 at 500 ug/disk after 72 hrs by disk diffusion method; format: functional; conditions: NCIM 902, 72 h, read-out: DIZ
Method in brief: (§3)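 Disc diffusion on Sabouraud's dextrose agar. 100 µl of fungal suspension at 10⁶ CFU/ml is spread on the plate. Discs carry test compounds at two loadings in DMSO; DMSO alone is the negative control. Clotrimazole disc is the positive reference. Plates are incubated at 27 °C for 72 h, and the zone of inhibition diameter is measured.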

[6] = test system: Lipomyces lipofer; assay: Antimicrobial activity against Lipomyces lipofer NCIM 3252 at 500 ug/disk after 72 hrs by disk diffusion method; format: functional; conditions: for zone of inhibition at 500 µg/disc: NCIM 3252, 72 h, read-out: DIZ; method in brief: as §3
[7] = test system: Aspergillus niger; assay: Antimicrobial activity against Aspergillus niger NCIM 1196 at 500 ug/disk after 72 hrs by disk diffusion method
[8] = test system: Rhodococcus corynebacterioides; assay: Antimicrobial activity against Corynebacterium rubrum NCIM 2252 after 24 hrs by serial dilution method; format: functional; conditions: Rhodococcoides corynebacterioides, NCIM 2252, 24 h
Method in brief: (§4)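 Broth dilution MIC in nutrient broth, run only for organisms found sensitive in disc diffusion. Compounds are two-fold serially diluted in 1 ml sterile broth per tube, spanning 3.9 to 1000. Inoculated tubes are incubated at 37 °C for 24 h.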

[9] = test system: Lipomyces lipofer; assay: Antimicrobial activity against Lipomyces lipofer NCIM 3252 at 1000 ug/disk after 72 hrs by disk diffusion method; format: functional; conditions: for zone of inhibition at 1000 µg/disc: NCIM 3252, 72 h, read-out: DIZ; method in brief: as §3
[10] = test system: Aspergillus fumigatus; assay: Antimicrobial activity against Aspergillus fumigatus NCIM 902 after 72 hrs by serial dilution method; format: functional; conditions: NCIM 902, 72 h
Method in brief: (§5)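 MIC by broth dilution in Sabouraud's dextrose broth, only for fungi sensitive in disc diffusion. Two-fold serial dilutions of compounds are made in 1 ml broth per tube, range 3.9 to 1000. Inoculated tubes are incubated at 27 °C for 72 h.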

[11] = test system: Pseudomonas aeruginosa; assay: Antimicrobial activity against Pseudomonas aeruginosa NCIM 2200 at 1000 ug/disk after 24 hrs by disk diffusion method; format: functional; conditions: for zone of inhibition at 1000 µg/disc: NCIM 2200, 24 h, read-out: DIZ; method in brief: as §2
[12] = test system: Salmonella typhimurium; assay: Antimicrobial activity against Salmonella Typhimurium NCIM 2501 at 500 ug/disk after 24 hrs by disk diffusion method; format: functional; conditions: for diameter of the inhibition zone (DIZ): Salmonella enterica subsp. enterica serovar Typhimurium; for zone of inhibition at 500 µg/disc: Salmonella enterica, NCIM 2501, 24 h, read-out: DIZ; method in brief: as §1
[13] = test system: Aspergillus parasiticus; assay: Antimicrobial activity against Aspergillus parasiticus NCIM 904 at 1000 ug/disk after 72 hrs by disk diffusion method; format: functional; conditions: NCIM 904, 72 h, read-out: DIZ; method in brief: as §3
[14] = test system: Salmonella typhimurium; assay: Antimicrobial activity against Salmonella Typhimurium NCIM 2501 after 24 hrs by serial dilution method; format: functional, Salmonella enterica subsp. enterica serovar Typhimurium; conditions: Salmonella enterica, NCIM 2501, 24 h
[15] = test system: Bacillus cereus; assay: Antimicrobial activity against Bacillus cereus NCIM 2155 after 24 hrs by serial dilution method; format: functional; conditions: NCIM 2155, 24 h; method in brief: as §4
[16] = test system: Staphylococcus; assay: Antimicrobial activity against Staphylococcus albus NCIM 2178 after 24 hrs by serial dilution method; format: functional; conditions: NCIM 2178, 24 h
[17] = test system: Proteus vulgaris; assay: Antimicrobial activity against Proteus vulgaris NCIM 2027 after 24 hrs by serial dilution method; format: functional; conditions: NCIM 2027, 24 h; method in brief: as §4
[18] = test system: Pseudomonas aeruginosa; assay: Antimicrobial activity against Pseudomonas aeruginosa NCIM 2200 after 24 hrs by serial dilution method; format: functional; conditions: NCIM 2200, 24 h; method in brief: as §4
[19] = test system: Lipomyces lipofer; assay: Antimicrobial activity against Lipomyces lipofer NCIM 3252 after 72 hrs by serial dilution method; format: functional; conditions: NCIM 3252, 72 h; method in brief: as §5
[20] = test system: Penicillium chrysogenum; assay: Antimicrobial activity against Penicillium chrysogenum NCIM 707 after 72 hrs by serial dilution method; format: functional; conditions: NCIM 707, 72 h; method in brief: as §5
[21] = test system: Klebsiella aerogenes; assay: Antimicrobial activity against Klebsiella aerogenes NCIM 2239 after 24 hrs by serial dilution method; format: functional; conditions: NCIM 2239, 24 h; method in brief: as §4
[22] = test system: Aspergillus niger; assay: Antimicrobial activity against Aspergillus niger NCIM 902 after 72 hrs by serial dilution method; format: functional; conditions: NCIM 1196, 72 h, in the assay text read “NCIM 1196” for “NCIM 902”; method in brief: as §5
[23] = test system: Aspergillus niger; assay: Antimicrobial activity against Aspergillus niger NCIM 902 at 500 ug/disk after 72 hrs by disk diffusion method; format: functional; conditions: NCIM 1196, 72 h, in the assay text read “NCIM 1196” for “NCIM 902”, read-out: DIZ; method in brief: as §3
[24] = test system: Aspergillus niger; assay: Antimicrobial activity against Aspergillus niger NCIM 902 at 1000 ug/disk after 72 hrs by disk diffusion method; format: functional; conditions: NCIM 1196, 72 h, in the assay text read “NCIM 1196” for “NCIM 902”, read-out: DIZ; method in brief: as §3

SMILES	MIC [8] [µg/mL]	MIC [10] [µg/mL]	MIC [14] [µg/mL]	MIC [15] [µg/mL]	MIC [19] [µg/mL]	MIC [21] [µg/mL]	diameter of the inhibition zone (DIZ) [1]	diameter of the inhibition zone (DIZ) [2]	zone of inhibition at 1000 µg/disc [4] [mm]	zone of inhibition at 500 µg/disc [5] [mm]	diameter of the inhibition zone (DIZ) [6]	diameter of the inhibition zone (DIZ) [7]	diameter of the inhibition zone (DIZ) [9]	diameter of the inhibition zone (DIZ) [11]	diameter of the inhibition zone (DIZ) [12]	zone of inhibition at 1000 µg/disc [13] [mm]	zone of inhibition at 500 µg/disc [3] [mm]	zone of inhibition at 500 µg/disc [12] [mm]	zone of inhibition at 1000 µg/disc [1] [mm]	zone of inhibition at 1000 µg/disc [9] [mm]	also measured
O=C1CCCC2=C1C(c1ccccc1Cl)c1ccc3ccccc3c1N2 (centres undefined)	125 (≈ 347 µM)	62.5 (≈ 174 µM)	–	–	–	–	inactive	inactive	9	7	inactive	inactive	inactive	inactive	inactive	10	–	–	–	–	diameter of the inhibition zone (DIZ) [3]: inactive
O=C1CCCC2=C1C(c1cccc([N+](=O)[O-])c1)c1ccc3ccccc3c1N2 (centres undefined)	125 (≈ 337 µM)	125 (≈ 337 µM)	62.5 (≈ 169 µM)	62.5 (≈ 169 µM)	62.5 (≈ 169 µM)	125 (≈ 337 µM)	–	–	9	8	–	–	–	inactive	–	13	7	7	11	10	MIC [22]: 125 µg/mL (≈ 337 µM); MIC [16]: 62.5 µg/mL (≈ 169 µM); zone of inhibition at 500 µg/disc [6]: 8 mm; MIC [17]: 125 µg/mL (≈ 337 µM); zone of inhibition at 500 µg/disc [23]: 7 mm; zone of inhibition at 1000 µg/disc [24]: 7 mm
O=C1CCCC2=C1C(c1ccccc1O)c1ccc3ccccc3c1N2 (centres undefined)	–	62.5 (≈ 183 µM)	–	125 (≈ 366 µM)	–	–	inactive	–	–	8	inactive	inactive	inactive	inactive	inactive	10	7	–	–	–	MIC [22]: 125 µg/mL (≈ 366 µM); diameter of the inhibition zone (DIZ) [4]: inactive; zone of inhibition at 1000 µg/disc [24]: 9 mm; MIC [20]: 125 µg/mL (≈ 366 µM)
O=C1CCCC2=C1C(c1cccc(Cl)c1)c1ccc3ccccc3c1N2 (centres undefined)	125 (≈ 347 µM)	31.2 (≈ 86.7 µM)	–	–	–	125 (≈ 347 µM)	inactive	inactive	10	9	inactive	inactive	inactive	inactive	inactive	13	–	–	–	–	diameter of the inhibition zone (DIZ) [3]: inactive

Now from value to compound, other results behind:

MIC [8] [µg/mL]	MIC [10] [µg/mL]	MIC [14] [µg/mL]	MIC [15] [µg/mL]	MIC [19] [µg/mL]	MIC [21] [µg/mL]	SMILES	diameter of the inhibition zone (DIZ) [1]	diameter of the inhibition zone (DIZ) [2]	zone of inhibition at 1000 µg/disc [4] [mm]	zone of inhibition at 500 µg/disc [5] [mm]	diameter of the inhibition zone (DIZ) [6]	diameter of the inhibition zone (DIZ) [7]	diameter of the inhibition zone (DIZ) [9]	diameter of the inhibition zone (DIZ) [11]	diameter of the inhibition zone (DIZ) [12]	zone of inhibition at 1000 µg/disc [13] [mm]	zone of inhibition at 500 µg/disc [3] [mm]	zone of inhibition at 500 µg/disc [12] [mm]	zone of inhibition at 1000 µg/disc [1] [mm]	zone of inhibition at 1000 µg/disc [9] [mm]	also measured
–	62.5 (≈ 177 µM)	62.5 (≈ 177 µM)	31.2 (≈ 88.3 µM)	–	–	CC1(C)CC(=O)C2=C(C1)Nc1c(ccc3ccccc13)C2c1ccccc1 (centres undefined)	inactive	inactive	8	9	inactive	inactive	inactive	inactive	–	10	9	9	–	–	–
125 (≈ 314 µM)	62.5 (≈ 157 µM)	15.6 (≈ 39.2 µM)	15.6 (≈ 39.2 µM)	62.5 (≈ 157 µM)	31.2 (≈ 78.3 µM)	CC1(C)CC(=O)C2=C(C1)Nc1c(ccc3ccccc13)C2c1cccc([N+](=O)[O-])c1 (centres undefined)	–	inactive	10	9	–	inactive	–	–	–	16	10	10	9	11	MIC [16]: 125 µg/mL (≈ 314 µM); zone of inhibition at 500 µg/disc [6]: 8 mm; MIC [17]: 125 µg/mL (≈ 314 µM); MIC [18]: 125 µg/mL (≈ 314 µM); zone of inhibition at 1000 µg/disc [11]: 8 mm; MIC [20]: 62.5 µg/mL (≈ 157 µM)
–	–	31.2 (≈ 84.4 µM)	62.5 (≈ 169 µM)	–	62.5 (≈ 169 µM)	CC1(C)CC(=O)C2=C(C1)Nc1c(ccc3ccccc13)C2c1ccccc1O (centres undefined)	inactive	inactive	8	9	inactive	inactive	inactive	inactive	–	16	7	10	–	–	–
–	125 (≈ 322 µM)	31.2 (≈ 80.4 µM)	31.2 (≈ 80.4 µM)	125 (≈ 322 µM)	125 (≈ 322 µM)	CC1(C)CC(=O)C2=C(C1)Nc1c(ccc3ccccc13)C2c1ccccc1Cl (centres undefined)	inactive	inactive	9	8	–	inactive	–	inactive	–	10	8	10	–	10	zone of inhibition at 500 µg/disc [6]: 7 mm
62.5 (≈ 161 µM)	125 (≈ 322 µM)	31.2 (≈ 80.4 µM)	15.6 (≈ 40.2 µM)	–	62.5 (≈ 161 µM)	CC1(C)CC(=O)C2=C(C1)Nc1c(ccc3ccccc13)C2c1ccc(Cl)cc1 (centres undefined)	–	inactive	9	7	inactive	inactive	inactive	–	–	17	10	9	9	–	MIC [16]: 125 µg/mL (≈ 322 µM); MIC [17]: 62.5 µg/mL (≈ 161 µM); MIC [18]: 62.5 µg/mL (≈ 161 µM); zone of inhibition at 1000 µg/disc [11]: 9 mm
125 (≈ 322 µM)	62.5 (≈ 161 µM)	62.5 (≈ 161 µM)	62.5 (≈ 161 µM)	125 (≈ 322 µM)	125 (≈ 322 µM)	CC1(C)CC(=O)C2=C(C1)Nc1c(ccc3ccccc13)C2c1cccc(Cl)c1 (centres undefined)	inactive	inactive	9	9	inactive	inactive	–	inactive	–	12	9	8	–	8	MIC [20]: 62.5 µg/mL (≈ 161 µM)
